We go through one molecule from ChEMBL document CHEMBL4346727, “Synthesis and pharmacological evaluation of novel N-Mannich bases derived from 5,5-diphenyl and 5,5-di(propan-2-yl)imidazolidine-2,4-dione core” (Bioorg Med Chem Lett, 2019).

Data set [1] is described as follows: Neurotoxicity in Sprague-Dawley rat at 30 mg/kg, po measured after 2 hr by rotarod test. It counts as toxicity, organism-based. To be noted: in vivo. In short, it runs like this:
(§1)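 Rats given one oral dose of 30 mg/kg and tested on the rotarod at 0.25, 0.5, 1, 2, 4 and 6 h.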
(Falling from the rotarod earlier than controls is read as motor impairment.)

Data set [2] can be described thus: Neurotoxicity in Sprague-Dawley rat at 30 mg/kg, po measured after 1 hr by rotarod test. To be noted: in vivo. It counts as toxicity, organism-based. Put shortly: as §1
Data set [3] in a line: Neurotoxicity in ip dosed CD1 mouse and measured after 4 hrs by rotarod test. It counts as toxicity, organism-based. To be noted: in vivo. In short, it runs like this: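 Mice dosed intraperitoneally at 30, 100 and 300 mg/kg, then tested on the rotarod at 0.5 h and 4 h. The value recorded is the minimum dose at which neurotoxicity appeared. A dash means no neurotoxicity at the top dose of 300 mg/kg.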

The subject of data set [4] is Mus musculus. As to the kind of experiment: Anticonvulsant activity in ip dosed CD1 mouse assessed as protection against 50 mA current-induced seizure and measured after 4 hrs by maximal electroshock seizure test. It is filed as functional. To be noted: read-out: MED. Put shortly: (§2)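 Mice were screened after intraperitoneal doses of 30, 100 and 300 mg/kg in the maximal electroshock and subcutaneous pentylenetetrazole tests, examined at 0.5 and 4 h. The value recorded is the minimum dose showing activity. No activity up to 300 mg/kg is scored as absent.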
(In the maximal electroshock model the usual endpoint is tonic extension of the hind limbs.)

Data set [5] has as its system Mus musculus. The data set can be described thus: Anticonvulsant activity in ip dosed CD1 mouse assessed as protection against 50 mA current-induced seizure and measured after 0.5 hrs by maximal electroshock seizure test. It is filed as functional. As to conditions: read-out: MED. Put shortly:
as §2

Data set [6] deals with Mus musculus. The data set can be described thus: Anticonvulsant activity in ip dosed CD1 mouse assessed as time to peak effect on protection against 50 mA current-induced seizures. It counts as functional. Put shortly: (§3)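 Median effective doses were quantified in the maximal electroshock, subcutaneous pentylenetetrazole and 6 Hz tests after intraperitoneal dosing in mice or oral dosing in rats, at the time of peak effect. ED50 values are reported with ranges in parentheses.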

Data set [7] in a line: Neurotoxicity in ip dosed CD1 mouse assessed as time to peak effect by rotarod test. It counts as toxicity, organism-based. As to conditions: in vivo.
The test system of data set [8] is Mus musculus. The data set can be described thus: Anticonvulsant activity in ip dosed CD1 mouse assessed as protection against 50 mA current-induced seizures. It is filed as functional. In short, it runs like this:
as §3

Data set [9] deals with Mus musculus. The data set can be described thus: Anticonvulsant activity in ip dosed CD1 mouse assessed as protection against subcutaneous pentylenetetrazole-induced seizures. It is filed as functional. Put shortly:
as §3

Data set [10] has as its system Mus musculus. As to the kind of experiment: Anticonvulsant activity in ip dosed CD1 mouse assessed as protection against 32 mA current-induced seizure by 6 Hz psychomotor seizure test. It counts as functional. Put shortly:
as §3

Data set [11] in a line: Protection index, ratio of TD50 for neurotoxicity in po dosed Sprague-Dawley rat by rotarod test to ED50 for anticonvulsant activity in po dosed Sprague-Dawley rat by maximal electroshock seizure test. To be noted: in vivo, read-out: Ratio TD50/ED50. It counts as toxicity, organism-based.
The nature of data set [12]: Protection index, ratio of TD50 for neurotoxicity in ip dosed CD1 mouse by rotarod test to ED50 for anticonvulsant activity in ip dosed CD1 mouse by maximal electroshock seizure test. As to conditions: in vivo, read-out: Ratio TD50/ED50. It counts as toxicity, organism-based.
A short description of data set [13]: Protection index, ratio of TD50 for neurotoxicity in ip dosed CD1 mouse by rotarod test to ED50 for anticonvulsant activity in CD1 mouse by 6 Hz psychomotor seizure test. It is filed as toxicity, organism-based. To be noted: in vivo, read-out: Ratio TD50/ED50.
For data set [14], the system named is Mus musculus. As to the kind of experiment: Antiallodynic activity in CD1 mouse assessed as reduction in oxaliplatin-induced neuropathic pain in early phase by measuring paw withdrawal force at 11 mg/kg, ip measured after 3 hrs by Von Frey test relative to untreated control. It counts as functional. On the set-up: scale not given: the % may be the effect or the level left.

Data set [15] deals with Mus musculus. The data set can be described thus: Antiallodynic activity in CD1 mouse assessed as reduction in oxaliplatin-induced neuropathic pain in late phase by measuring paw withdrawal force at 11 mg/kg, ip measured after 7 days by Von Frey test relative to untreated control. It is filed as functional. On the set-up: scale not given: the % may be the effect or the level left.

A short description of data set [16]: Neurotoxicity in CD1 mouse at 100 mg/kg, ip and measured after 0.5 to 4 hrs by rotarod test. It is filed as toxicity, organism-based. To be noted: in vivo. In short, it runs like this:
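Rotarod neurotoxicity screen in mice after intraperitoneal dosing. For the 6 Hz series the count is mice out of four showing neurotoxicity, scored as inability to grasp the rotarod or muscle spasms, at 0.25–4 h. For the initial screen the minimum toxic dose is taken from 30, 100 and 300 mg/kg at 0.5 and 4 h.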

Data set [17] is described as follows: Neurotoxicity in CD1 mouse at 25 mg/kg, ip measured after 1 hr by rotarod test. As to conditions: in vivo.
The nature of data set [18]: Neurotoxicity in CD1 mouse at 25 mg/kg, ip measured after 4 hrs by rotarod test. To be noted: in vivo.
A short description of data set [19]: Neurotoxicity in CD1 mouse at 50 mg/kg, ip measured after 15 mins by rotarod test. As to conditions: in vivo, 0.25 h.
Data set [20] relates to Mus musculus. The data set can be described thus: Anticonvulsant activity in CD1 mouse assessed as protection against 32 mA current-induced seizure at 25 mg/kg, ip measured after 4 hrs by 6 Hz psychomotor seizure test.
In data set [21] the test system is Mus musculus. The data set can be described thus: Anticonvulsant activity in CD1 mouse assessed as protection against 32 mA current-induced seizure at 100 mg/kg, ip measured after 2 hrs by 6 Hz psychomotor seizure test.
The test system of data set [22] is Mus musculus. As to the kind of experiment: Anticonvulsant activity in CD1 mouse assessed as protection against 32 mA current-induced seizure at 50 mg/kg, ip measured after 30 mins by 6 Hz psychomotor seizure test.

Activity calls are given as the source filed them. The rule behind the calls is not given here.

`CN1CCN(CN2C(=O)NC(c3ccccc3)(c3ccccc3)C2=O)CC1`: the Activity entry in data set [1] is listed as “Non-Toxic”; in [2], “Non-Toxic”; in data set [14], 53%; in data set [15], 61%; in [16], “Toxic”; in data set [17], “Non-Toxic”. Moreover, the Activity result in data set [18] and in data set [19] was “Non-Toxic” each time. This molecule registered an MTC in data set [3] of 100 mg/kg. In addition, the minimal effective dose in data set [4] and in [5] was 10 mg/kg each time. Also, the Time in data set [6] came to 4 h; in data set [7], 1 h. The ED50 (commonly the dose that gives a 50% effect, or the effect in half of the subjects) is 11.1 mg/kg in data set [8], more than 80 mg/kg in data set [9] and 12.2 mg/kg in data set [10]. For the same molecule, the selectivity ratio in data set [11] was more than 13; in data set [12], 6.78; in data set [13] it was 6.19. In addition, the result in data set [20] was inactive. The outcome in data set [21] and in data set [22] was Active.
